Results from ChEMBL document CHEMBL1123121, “Aminotetralone analogues of ketamine: synthesis and evaluation of hypnotic and locomotor properties in mice” (1985).

Tested on: Mus musculus
Experiment: Ability to cause […] in mice represented as no. of counts for each animal for a total of 90 min when 100 mg/kg dose was administered intraperitoneally
Type: functional
Conditions: route intraperitoneal
How it was run: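 Mice given the compound intraperitoneally at 100 mg kg-1, dissolved in distilled water; controls received 0.2 mL normal saline. Each mouse was placed on an electronic activity monitor and its counts were recorded for 90 min after injection. Counts per minute were taken as total counts divided by 90. Six animals per group, mean ± SEM, groups compared by Duncan's multiple-range test. Experiments were run between 13.00 and 17.00 h at 20-24 °C.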

SMILES: CC1(N)C(=O)CCc2ccccc21 (stereo unspecified)
- Counts: 27.2 min⁻¹

SMILES: CNC1(C)C(=O)CCc2ccccc21 (stereo unspecified)
- Counts: 25.8 min⁻¹

SMILES: CNC1(C)c2ccccc2CCC1O (stereo unspecified)
- Counts: 20.2 min⁻¹

SMILES: CN(C)C1(C)c2ccccc2CCC1O (stereo unspecified)
- Counts: 37.5 min⁻¹

SMILES: CC1(N2CCCCC2)c2ccccc2CCC1O (stereo unspecified)
- Counts: 21.6 min⁻¹

SMILES: CC1(N)CCc2ccccc2C1=O (stereo unspecified)
- Counts: 60.6 min⁻¹

SMILES: CC1(N2CCCCC2)C(=O)CCc2ccccc21 (stereo unspecified)
- Counts: 4.4 min⁻¹

SMILES: CNC1(c2ccccc2Cl)CCCCC1=O (stereo unspecified) [KETAMINE]
- Counts: 94.3 min⁻¹

SMILES: CN(C)C1(C)C(=O)CCc2ccccc21 (stereo unspecified)
- Counts: 22.9 min⁻¹

SMILES: CN(C)C1(C)CCc2ccccc2C1=O (stereo unspecified)
- Counts: 67.1 min⁻¹

SMILES: CC1(N)c2ccccc2CCC1O (stereo unspecified)
- Counts: 16.2 min⁻¹
